The source of these data is ChEMBL document CHEMBL1150813, “Triterpene saponins from Vietnamese ginseng (Panax vietnamensis) and their hepatocytoprotective activity” (J Nat Prod, 2001).

Format in all cases: functional
For assay [1], the system named is Hepatocyte. The assay can be described thus: Hepatoprotective activity against D-galactosamine/TNFalpha-induced cell death in mouse hepatocytes assessed cell survival rate at 25 uM administered before 30 mins of TNFalpha challenge measured after 18 hrs by MTT assay. Summed up:
(§1)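 Primary mouse hepatocytes, isolated by collagenase perfusion, were cultured in William's E medium with 10% calf serum, dexamethasone and insulin at 1.5×10^4 cells/well. TNF-α (100 ng/mL) was added 30 min later. Viability was read by MTT after 18 h. Values are mean ± SD, n = 4 (normal and control n = 8), with Student's t-test versus control.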

The test system of assay [2] is Hepatocyte. Briefly: Hepatoprotective activity against D-galactosamine/TNFalpha-induced cell death in mouse hepatocytes assessed cell survival rate at 50 uM administered before 30 mins of TNFalpha challenge measured after 18 hrs by MTT assay. Summed up: as §1
The test system of assay [3] is Hepatocyte. The assay can be described thus: Hepatoprotective activity in mouse hepatocytes assessed inhibition of D-galactosamine/TNFalpha-induced cell death at 50 uM administered before 30 mins of TNFalpha challenge measured after 18 hrs. Summed up: as §1
The test system of assay [4] is Hepatocyte. Briefly: Hepatoprotective activity in mouse hepatocytes assessed inhibition of D-galactosamine/TNFalpha-induced cell death at 100 uM administered before 30 mins of TNFalpha challenge measured after 18 hrs. Summed up:
as §1

Assay [5] has as its system Hepatocyte. Briefly: Hepatoprotective activity in mouse hepatocytes assessed inhibition of D-galactosamine/TNFalpha-induced cell death dosed administered before 30 mins of TNFalpha challenge measured after 18 hrs. Summed up: as §1
Assay [6] concerns Hepatocyte. The assay can be described thus: Hepatoprotective activity against D-galactosamine/TNFalpha-induced cell death in mouse hepatocytes assessed cell survival rate at 100 uM administered before 30 mins of TNFalpha challenge measured after 18 hrs by MTT assay. In outline: as §1
A general note: Tetrazolium assays rely on reduction of a dye to a coloured formazan, in cell work by metabolically active cells.

Assay [7] deals with Hepatocyte. The assay can be described thus: Hepatoprotective activity in mouse hepatocytes assessed protection against D-galactosamine/TNFalpha-induced cell death at 100 uM administered before 30 mins of TNFalpha challenge measured after 18 hrs. In outline: as §1
The subject of assay [8] is Hepatocyte. Briefly: Hepatoprotective activity in mouse hepatocytes assessed protection against D-galactosamine/TNFalpha-induced cell death at 50 uM administered before 30 mins of TNFalpha challenge measured after 18 hrs. In outline:
as §1

Assay [9] has as its system Hepatocyte. Briefly: Hepatoprotective activity in mouse hepatocytes assessed inhibition of D-galactosamine/TNFalpha-induced cell death at 25 uM administered before 30 mins of TNFalpha challenge measured after 18 hrs. In outline:
as §1

The test system of assay [10] is Hepatocyte. The assay can be described thus: Hepatoprotective activity against D-galactosamine/TNFalpha-induced cell death in mouse hepatocytes assessed cell survival rate at 12.5 uM administered before 30 mins of TNFalpha challenge measured after 18 hrs by MTT assay. In outline:
as §1

Assay [11] has as its system Hepatocyte. The assay can be described thus: Hepatoprotective activity in mouse hepatocytes assessed protection against D-galactosamine/TNFalpha-induced cell death at 25 uM administered before 30 mins of TNFalpha challenge measured after 18 hrs. Summed up: as §1
Assay [12] relates to Hepatocyte. The assay can be described thus: Hepatoprotective activity in mouse hepatocytes assessed protection against D-galactosamine/TNFalpha-induced cell death at 12.5 uM administered before 30 mins of TNFalpha challenge measured after 18 hrs. In outline:
as §1

Assay [13] concerns Hepatocyte. The assay can be described thus: Hepatoprotective activity in mouse hepatocytes assessed inhibition of D-galactosamine/TNFalpha-induced cell death at 12.5 uM administered before 30 mins of TNFalpha challenge measured after 18 hrs. In outline: as §1

SMILES strings stand for the structures.

The term IC50 denotes the concentration at which inhibition is half-maximal. Lower therefore signals inhibition by little substance. For `CC(=O)OC[C@H]1O[C@@H](O[C@H]2C[C@]3(C)[C@H](C[C@@H](O)[C@@H]4[C@@H]([C@]5(C)CC[C@@H](C(C)(C)O)O5)CC[C@]43C)[C@@]3(C)CC[C@H](O)C(C)(C)[C@H]23)[C@H](O[C@@H]2O[C@H](C)[C@@H](O)[C@H](O)[C@@H]2O)[C@@H](O)[C@@H]1O` [VINA-GINSENOSIDE R1], the Survival in the assay on Hepatocyte [1] came out at 33.1%; in the assay with Hepatocyte [2], 45.6%; in the assay with Hepatocyte [6], 57%. Also, the “inhibition (INH)” value in the assay on Hepatocyte [3] turned out to be 51.7%; in the assay with Hepatocyte [4], 89.8%. Further, inhibition in the assay on Hepatocyte [5] was half-maximal at 47 µM (IC50). In addition, the figures for the Activity in the assay with Hepatocyte [7] and in the assay on Hepatocyte [8] were 71.5% and 29%, respectively.

For `COc1cc(C2Oc3cc([C@H]4Oc5cc(O)cc(O)c5C(=O)[C@@H]4O)ccc3OC2CO)ccc1O` (stereo partly drawn) [SILIBININ], the “inhibition (INH)” value is listed as 99.7% in the assay on Hepatocyte [9], 149.7% in the assay on Hepatocyte [3] and 43.4% in the assay on Hepatocyte [13]. For the same compound, the Survival worked out at 43.1% in the assay on Hepatocyte [10], 60% in the assay with Hepatocyte [1] and 75% in the assay on Hepatocyte [2]. For the same compound, the values for the Activity in the assay on Hepatocyte [11], in the assay with Hepatocyte [12] and with Hepatocyte [8] were 42.8%, 17.3% and 64.3%, respectively. In the assay on Hepatocyte [5], this compound came in with a concentration for half-maximal inhibition (IC50) of 14 µM.
